Compound activity (PubChem BioAssay)
Fibroblast inh – blocks proliferation of human lung fibroblasts; LL 47 human lung fibroblast viability, ATP luminescence; active compounds read low; viability, % at 10 µM; actives 1.1% (n = 85,000); AID 719;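 active means viability at or below 50% in the single dose screen; inactive means viability above 50%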;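 further: compound exposure lasted 72 h before the ATP readout; 100% = median luminescence of untreated cell-only wells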
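Test system: LL 47 human lung fibroblasts / Quantity: 1,150 cells in each well / Medium: IMEM growth medium with 15% fetal bovine serum / Incubation: 72 h compound exposure at 37 °C after overnight plating / Detection: CellTiter-Glo luminescence measuring cellular ATP / Read-out: % viability versus median cells-only luminescence / Benchmarks: cell-only wells, no compound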
HCT116 PTEN-null – PTEN-deleted cell growth suppression; HCT116 PTEN-null viability, CellTiter-Glo, 60 h; active compounds read low; viability, % at 10 µM; actives 1.2% (n = 140,000);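 active means viability at or below a set limit, 4 SD under the median of all tested compounds, cut at about 3.7% in these data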;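 further: PTEN knockout HCT116 line with beta catenin targeted HCT116 as companion control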
H69AR growth 86K – blocks growth of human H69AR lung tumor cells; H69AR lung tumor viability, ATP luminescence, 72 h; active compounds read low; viability, % at 10 µM; actives 6% (n = 85,000); AID 598;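 active means viability at or below 40%; inactive means viability above 40%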;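 further: multidrug resistant small cell line overexpressing MRP-1 efflux transporter; 100% = mean luminescence of untreated control wells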
HCT116 bCat-KO – beta-catenin-lacking colon tumor cell growth suppression; HCT116 beta-catenin knockout viability, CellTiter-Glo, 60 h; active compounds read low; AID 818; actives 1.5% (n = 140,000); viability, % at 10 µM;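 active means viability at or under a set limit, the compound median less 4 SD, cut at about 6% in these data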;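 further: 0% = Hyamine 1622 control at 20 µM and 100% = untreated cell control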
HUVEC inhibit – human endothelial cell proliferation inhibition | HUVEC proliferation, CellTiter-Glo luminescence, 72 h; active compounds read low | viability, % at 10 µM (by protocol) | actives 1.1% (n = 86,000) | AID 648;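 active means viability at or below 30%; inactive means viability above 30%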;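 further: 100% = median luminescence of DMSO-only cell control wells on each plate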
The depositor's hits bear a star; · = no result given. Many of the other results were omitted from the sample, so hits are more common in it than they were.

SMILES	Fibroblast inh	HCT116 PTEN-null	H69AR growth 86K	HCT116 bCat-KO	HUVEC inhibit
Cc1ccc(N(CC(=O)NCCc2ccc(F)cc2)S(=O)(=O)c2ccc(Cl)c([N+](=O)[O-])c2)c(C)c1	·	1.4*	·	1.5*	·
CCN(c1cccc(C(F)(F)F)c1)S(=O)(=O)c1ccc2c(c1)CCN2C(C)=O	90	68	18*	74	89
Cc1cc(C)c2nc(C(F)(F)F)nc(NCCCN3CCOCC3)c2c1	51	38	8.9*	23	6.4*
COc1ccc(NC(=O)CSc2nc3ccccc3c(=O)n2CCCN2CCCCC2)c(OC)c1	83	3.1*	66	2.6*	78
CCc1cc2c(NCc3ccco3)ncnc2s1	95	57	89	60	95
N#C/C(=C(/O)COC(=O)CCC1CCCCC1)c1nc2ccccc2[nH]1	60	16	25*	17	74
CCCCc1c(C)c(C#N)c2[nH]c3ccccc3n2c1=O	92	66	18*	70	68
Cn1c(-c2cc(Br)ccc2O)n[nH]c1=S	93	83	100	90	88
CCOC(=O)Cc1cc(=O)n2[nH]c(C)c(-c3ccc(Cl)cc3)c2n1	69	29	16*	31	46
Cc1ccc(S(=O)(=O)N(C)CCCC(=O)Nc2ccc(C)cc2C)cc1	·	80	·	83	·
COc1ccccc1NC(=O)N(Cc1cccs1)Cc1cc2cc3c(cc2[nH]c1=O)OCO3	·	28	·	30	·
Clc1ccc(-n2nnnc2-c2ccccc2)cc1	99	96	105	94	101
COC(=O)/C(=C(/F)Sc1cc(C)c(O)c(C)c1)C(F)(F)F	9.3*	78	2.7*	80	23*
Cc1[nH]n2c(=O)cc(C(C)C)nc2c1-c1ccccc1	66	74	14*	67	58
Cc1ccc(C(=O)CSc2nc(-c3ccccc3)ccc2C#N)cc1	·	76	·	80	·
CCCN(CCC)S(=O)(=O)c1ccc(C(=O)Nc2nnc(-c3cc(OC)cc(OC)c3)o2)cc1	51	10	16*	15	31
Clc1ccc(Cn2ncc3c(NCc4ccccc4)ncnc32)cc1	55	31	22*	34	57
COc1cc(Cl)c(C)cc1NC(=O)COC(=O)c1cnc(C)cn1	102	89	93	100	97
CC(C)(C)c1nnc2sc(SCCN3C(=O)c4ccccc4C3=O)nn2c1=O	98	86	78	87	97
COc1ccc(N2CCN(C(=O)Cn3nnc(-c4ccc(OC)c(OC)c4)n3)CC2)cc1	100	59	15*	78	101
N#Cc1cc2c(nc1SCC(=O)Nc1sc3c(c1C#N)CCC3)CCCCCC2	75	52	11*	50	77
COc1ccc2c3c(cccc13)C(=O)N(O)C2=O	·	8	·	14	·
N=c1c2c(-c3ccccc3)c(-c3ccccc3)n(Cc3ccccc3)c2ncn1CCCn1ccnc1	2.4*	2.0*	-0.2*	1.2*	2.3*
Cc1nn(Cc2c(Cl)cccc2Cl)c(C)c1NC(=O)c1cc(C(C)C)on1	35*	30	7.7*	64	72
Cc1ccc2nc(-c3ccc(O)cc3)c(Nc3ccc4c(c3)OCCO4)n2c1	96	73	64	73	80
SMILES	Fibroblast inh	HCT116 PTEN-null	H69AR growth 86K	HCT116 bCat-KO	HUVEC inhibit
O=C(CN1C(=O)S/C(=C/c2ccncc2)C1=O)N1CCOCC1	·	91	·	92	·
N#CC1=C(N)Oc2c(ccc3ccccc23)C1c1cccs1 (stereo not drawn)	53	12	17*	11	22*
O=C(N/N=C/c1c[nH]c2ccccc12)c1[nH]c2ccc(Br)cc2c1-c1ccccc1	·	1.2*	·	1.3*	·
Cc1ccc(N=C2SC(C(=O)Nc3ccc(OC(F)(F)F)cc3)C(N)=C2C(=O)Nc2c(C)cc(C)cc2C)cc1 (stereo not drawn)	·	17	·	42	·
Cc1cc(C)n(-c2nnc3n2N=C(c2ccccc2)CS3)n1	105	105	82	100	88
CN1CCN(c2ccc(Cl)cc2NC(=O)C2COc3ccccc3O2)CC1 (stereo not drawn)	82	78	30*	72	71
COc1cc(/C=C2\C(=O)N(CCC#N)N=C2C)c(Br)cc1OC(C)C	85	77	16*	84	69
CCc1cccc2c(/C=N/NC(=O)c3cccc(S(=O)(=O)Nc4ccccc4Cl)c3)c[nH]c12	·	86	·	100	·
CCc1nnc(N2C(=O)c3ccc(Oc4ccc([N+](=O)[O-])cc4)cc3C2=O)s1	·	100	·	96	·
O=C(Nc1ccc2c(c1)C(=O)N(c1ccccc1)C2=O)C1CCCO1 (stereo not drawn)	105	97	92	97	101
COc1ccc(OCC(=O)NCCCN2CCOCC2)cc1	99	102	91	99	97
CCc1ccc(N2CC(C(=O)OCC(=O)Nc3cc(C)on3)CC2=O)cc1 (stereo not drawn)	·	106	37*	107	104
Cc1cc(S(=O)(=O)Nc2ccc3ccccc3c2)c(C)s1	72	23	12*	14	55
COc1cc(C(Nc2ccccn2)c2ccc3ccc(C)nc3c2O)cc(OC)c1O (stereo not drawn)	38*	2.5*	0.3*	2.9*	14*
Cn1c(N)c(C(=O)COC(=O)CSc2ccc(Cl)cc2)c(=O)n(C)c1=O	·	98	·	98	·
Cc1ncc(CCl)c2c1OC(C)(C)OC2	97	96	2.8*	100	79
CN1CCN(c2ccc(NC(=O)c3cccc(OCc4ccccc4)c3)cc2)CC1	61	14	32*	2.6*	3.5*
COc1ccccc1C(=O)N/C(N)=N/c1nc2ccccc2o1	102	80	15*	92	59
CCOC(=O)c1nnn(CC(=O)N2N=C(c3ccc(Cl)cc3)CC2c2ccc(OC)cc2)c1C(=O)OCC (stereo not drawn)	81	83	74	86	80
CCOC(=O)c1ccc(NC(=O)CCc2nc(-c3ccccc3Cl)no2)cc1	95	36	29*	29	45
O=C(N/N=C/c1ccc([N+](=O)[O-])o1)c1cc(-c2cccc(Br)c2)nc2ccccc12	·	1.7*	·	1.8*	·
COc1ccccc1-c1c(C)nn2c(N3CCN(c4ccccc4OC)CC3)cc(C)nc12	106	36	93	15	81
Cc1cccc(NC(=O)C2CCCN(S(=O)(=O)c3cccc4cccnc34)C2)c1 (stereo not drawn)	90	66	66	85	80
Cc1cc(C)c2c(=O)n(CC(=O)N3CCC(Cc4ccccc4)CC3)sc2n1	65	9	4.8*	1.4*	90
CS(=O)(=O)N1CCC(C(=O)Nc2ccc(Oc3ccccc3)cc2)CC1	94	94	32*	94	84
CCOc1cc(C)c(-c2onc(C(F)(F)F)c2-c2csc(C)n2)c(O)c1	88	58	3.9*	79	39
Cc1cc(C)c(NC(=O)/C(=C/c2ccccc2)c2ccccc2)c(C)c1	·	75	·	73	·
CC1CCCN(C(=S)NCc2ccccc2)C1 (stereo not drawn)	·	100	·	94	·
